A short description of data set [1]: Selectivity ratio of IC50 for human GST-tagged PDE9A2 expressed in insect cells to IC50 for rhesus monkey brain PDE2A3 expressed in human AD293 cells.
Data set [2] is described as follows: Inhibition of rhesus monkey brain PDE2A3 expressed in human AD293 cells using FAM-labeled cAMP/cGMP as substrate incubated for 60 mins measured after 1 hr by IMAP based fluorescence polarization assay. For orientation: In fluorescence polarisation assays a small probe gives low polarisation when free and higher when bound to something large.
Data set [3] in a line: Lipophilicity, log D of the compound by HPLC method. The class given is physicochemical.
The nature of data set [4]: Selectivity ratio of IC50 for human GST-tagged PDE4A1A expressed in insect cells to IC50 for rhesus monkey brain PDE2A3 expressed in human AD293 cells.
The nature of data set [5]: Selectivity ratio of IC50 for human GST-tagged PDE8A1 expressed in insect cells to IC50 for rhesus monkey brain PDE2A3 expressed in human AD293 cells.
Data set [6] is described as follows: Selectivity ratio of IC50 for human GST-tagged PDE7A expressed in insect cells to IC50 for rhesus monkey brain PDE2A3 expressed in human AD293 cells.
A short description of data set [7]: Selectivity ratio of IC50 for human GST-tagged PDE6C expressed in insect cells to IC50 for rhesus monkey brain PDE2A3 expressed in human AD293 cells.
Data set [8] in a line: Selectivity ratio of IC50 for human GST-tagged PDE1A expressed in insect cells to IC50 for rhesus monkey brain PDE2A3 expressed in human AD293 cells.
A short description of data set [9]: Selectivity ratio of IC50 for human GST-tagged PDE11A4 expressed in insect cells to IC50 for rhesus monkey brain PDE2A3 expressed in human AD293 cells.
The nature of data set [10]: Selectivity ratio of IC50 for human GST-tagged PDE5A1 expressed in insect cells to IC50 for rhesus monkey brain PDE2A3 expressed in human AD293 cells.
Data set [11] in a line: Selectivity ratio of IC50 for human GST-tagged PDE3A expressed in insect cells to IC50 for rhesus monkey brain PDE2A3 expressed in human AD293 cells.
Data set [12] in a line: Selectivity ratio of IC50 for human GST-tagged PDE10A2 expressed in insect cells to IC50 for rhesus monkey brain PDE2A3 expressed in human AD293 cells.
Data set [13] can be described thus: Protein binding in rat plasma. In kind it is ADME, cell-free. Conditions: read-out: PPB (converted).
The test system of data set [14] is Rattus norvegicus. Description: Increase in cGMP levels in rat brain cytosolic fraction of cortical tissue at 3 to 30 mg/kg, po measured after 30 mins by ELISA. The class given is functional, organism-based. A digest of the protocol: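 Rats dosed orally at 3, 10 or 30 mg/kg; brain tissue harvested 30 min after dosing and frozen; cortical cGMP measured and compared with controls.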
Background: ELISA stands for enzyme-linked immunosorbent assay.

Data set [15] concerns Rhesus monkey. The data set is described as follows: Reversal of scopolamine-induced cognitive impairment in rhesus monkey assessed increase in novel object retrieval at 1 mg/kg administered orally 4 hrs prior to testing by novel object recognition test. The class given is functional, organism-based. Conditions: Macaca mulatta. A digest of the protocol: (§1)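 Rhesus monkeys impaired with scopolamine performed an object retrieval task. A food item was placed deep inside a clear box whose single open side was out of direct view. Each attempt was scored correct if the food was retrieved without touching a closed side. Read-out was percentage correct versus scopolamine alone, with donepezil as positive control.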

Data set [16] is described as follows: Inhibition of CYP450 (unknown origin). The class given is ADME, Homo sapiens.
Data set [17] can be described thus: Intrinsic clearance in human liver microsomes. The conditions noted are these: read-out: CLH. The class given is ADME, microsome. In general terms: Liver microsomes are a subcellular fraction often used to study metabolism.
The test system of data set [18] is P-gp. The data set is described as follows: Substrate activity at rat P-gp assessed as efflux ratio. The class given is ADME. Conditions: not told.
Data set [19] relates to Rhesus monkey. Description: Reversal of scopolamine-induced cognitive impairment in rhesus monkey assessed increase in novel object retrieval administered orally 4 hrs prior to testing by novel object recognition test. In kind it is functional, organism-based. Conditions: Macaca mulatta. The procedure, abridged:
as §1

Data set [20] can be described thus: Half life in rhesus monkey. The class given is ADME, organism-based, Macaca mulatta. The conditions noted are these: in vivo.
Data set [21] is described as follows: Oral bioavailability in rat. The conditions noted are these: in vivo. In kind it is ADME, organism-based.
Data set [22] can be described thus: Volume of distribution at steady state in rat. The class given is ADME, organism-based. The conditions noted are these: in vivo, read-out: Vdss.
Data set [23] is described as follows: Clearance in rat. The conditions noted are these: in vivo. The class given is ADME, organism-based.
The subject of data set [24] is P-gp. The data set is described as follows: Substrate activity at P-gp (unknown origin) assessed as apparent permeability. The class given is ADME. The conditions noted are these: human, not told.
A short description of data set [25]: Selectivity ratio of IC50 for human GST-tagged PDE2A1 expressed in insect cells to IC50 for rhesus monkey brain PDE2A3 expressed in human AD293 cells.
In data set [26] the test system is P-gp. The data set is described as follows: Substrate activity at human P-gp assessed as efflux ratio. In kind it is ADME. The conditions noted are these: not told.
The nature of data set [27]: Half life in rat. In kind it is ADME, organism-based. The conditions noted are these: in vivo.
Data set [28] in a line: Oral bioavailability in rhesus monkey. In kind it is ADME, organism-based, Macaca mulatta. The conditions noted are these: in vivo.
The subject of data set [29] is Rattus norvegicus. Description: Reversal of scopolamine-induced cognitive impairment in Wistar Hannover rat assessed as improvement in episodic memory at 0.1 to 1 mg/kg, po administered 30 mins prior to testing by novel object recognition test. In kind it is functional, organism-based. The procedure, abridged:
(§2)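 Rats given vehicle or scopolamine, then exposed to two identical objects; one hour later exposed to one familiar and one novel object. Recognition memory scored as time spent exploring the novel versus the familiar object. Donepezil served as positive control.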

The nature of data set [30]: Protein binding in rhesus monkey plasma. The class given is ADME, cell-free, Macaca mulatta. The conditions noted are these: read-out: PPB (converted).
Data set [31] in a line: Volume of distribution at steady state in rhesus monkey. In kind it is ADME, organism-based, Macaca mulatta. Conditions: in vivo, read-out: Vdss.
A short description of data set [32]: Clearance in rhesus monkey. The class given is ADME, organism-based, Macaca mulatta. Conditions: in vivo.
The test system of data set [33] is Rattus norvegicus. Description: Reversal of scopolamine-induced cognitive impairment in Wistar Hannover rat assessed as improvement in episodic memory at 1.8 mg/kg, ip administered 30 mins prior to testing by novel object recognition test. The class given is functional, organism-based. A digest of the protocol:
as §2

In data set [34] the test system is Rhesus monkey. The data set is described as follows: Reversal of scopolamine-induced cognitive impairment in rhesus monkey assessed increase in novel object retrieval at 0.3 mg/kg by novel object recognition test. The conditions noted are these: Macaca mulatta. The class given is functional, organism-based. A digest of the protocol: as §1

Data on ten compounds can be found in ChEMBL document CHEMBL4196160, “Structure-Guided Design and Procognitive Assessment of a Potent and Selective Phosphodiesterase 2A Inhibitor” (ACS Med Chem Lett, 2018).

Structures are written as SMILES. Activity calls are given as the source filed them. Bounds are passed on as bounds.

As to `Cc1nc2c(c(CO)nn2[C@@H](C)c2ccc(C(F)(F)F)c(F)c2)c(=O)[nH]1`, in [1], the Ratio IC50 was 950. Besides, in data set [2], the IC50 (commonly the concentration that gives 50% inhibition) is 1.3 nM.
Take `C[C@@H](c1ccc(C(F)(F)F)cc1)n1nc(CF)c2c(=O)[nH]c(O)nc21`: in data set [2], the IC50 was determined as 2 nM.
On to `Cc1nc2c(c(C)nn2[C@@H](C)c2ccc(C(F)(F)F)cc2)c(=O)[nH]1`, for which the log distribution coefficient (logD) (in general, the decadic logarithm of the distribution of all forms, ionised or not, between an organic phase and buffer at a given pH) in [3] was determined as 2.7. For the same compound, the Ratio IC50 in data set [1] is 4; in data set [4], 101 to 500; in [5], > 500; in data set [6] it was > 500; in [7], > 500; in [8] it was 0 to 100. The Ratio IC50 was 101 to 500 in data set [9], 101 to 500 in data set [10], 0 to 100 in [11] and 101 to 500 in [12]. Besides, the IC50 in [2] is 23 nM.
`Cc1nc2c(c(CO)nn2[C@@H](C)c2ccc(C(F)(F)F)cc2)c(=O)[nH]1`: the fraction unbound is 0.15 in [13] and 0.1 in data set [30]. In data set [3], this compound registered a logD of 2.2 to 2.7. Besides, the Ratio IC50 in data set [1] was 315; in [4], > 500; in data set [5], > 500; in [6] it was > 500; in [7] it was > 500; in data set [8], > 500. The Ratio IC50 in [25], in data set [9], in [10], in data set [11] and in data set [12] was > 500 in each case. Further, the outcome in the data set on Rattus norvegicus [14] and in the data set on Rattus norvegicus [29] was Active. In the data set with Rhesus monkey [15], the result was inactive. Moreover, the figures for the IC50 in data set [16] and in [2] were > 50000 nM and 2 nM, respectively. In data set [17], the CLint scaled was < 6.2 mL/min/kg. Further, the efflux ratio (in general, a quotient of directional permeabilities that is used to spot active efflux) in the data set on P-gp [18] was 3; with P-gp [26], 1. Moreover, the Activity result in the data set on Rhesus monkey [19] was “Dose-dependent effect”. The half-life (commonly the time needed for the level to fall by half in the phase considered) in data set [20] was 5.2 h; in [27], 2.9 h. The bioavailability – broadly, dose-corrected exposure relative to a reference, in per cent – was 84% in data set [21] and 100% in data set [28]. The Vd in data set [22] is 1.4 L/kg; in data set [31], 0.88 L/kg. For the same compound, the clearance (commonly a measure of how efficiently the substance is removed, as volume per time) amounted to 5.6 mL/min/kg in [23] and 2 mL/min/kg in data set [32]. Further, the Papp – broadly, the rate of passage across a membrane or cell layer, normalised by area and donor concentration – with P-gp [24] came out at 37 ×10⁻⁶ cm/s.
Take `COc1cc2c(cc1OC)C(=O)C(CC1CCN(Cc3ccccc3)CC1)C2` (stereo not given): the result in the data set with Rattus norvegicus [33] and in the data set with Rhesus monkey [34] was Active.
On to `COc1ccc(Cc2nc3c(c(CO)nn3[C@@H](C)c3ccc(C(F)(F)F)cc3)c(=O)[nH]2)cc1OC`, for which the efflux ratio with P-gp [18] is 35; in the data set with P-gp [26] it was 11. Moreover, in data set [2], the IC50 stood at 0.89 nM.
Take `Cc1nc2c(c(CO)nn2[C@H](C)c2ccc(C(F)(F)F)cc2)c(=O)[nH]1`: it took 216 nM to reach half-maximal inhibition in data set [2] (IC50).
Same read-out and setting: then `Cc1nc2c(c(CO)nn2[C@H](c2ccc(C(F)(F)F)cc2)C(C)(C)C)c(=O)[nH]1`, with 9 nM.
`C[C@@H](c1ccc(C(F)(F)F)cc1)n1nc(CC(F)(F)F)c2c(=O)[nH]c(O)nc21` registered a logD in data set [3] of 1.8. For the same compound, the Ratio IC50 in data set [1], in [4], in data set [5], in [6], in data set [7] and in data set [8] was > 12000 each time. The Ratio IC50 in data set [25], in data set [9], in [10], in data set [11] and in data set [12] was > 12000 in each case. In addition, the values for the efflux ratio with P-gp [18] and in the data set on P-gp [26] were 19 and 4.8, respectively. Moreover, the half-inhibitory concentration (IC50) in data set [2] worked out at 0.96 nM.
In the case of `C[C@@H](c1ccc(C(F)(F)F)cc1)n1nc(CO)c2c(=O)[nH]c(O)nc21`, the logD in data set [3] turned out to be 1.1. In addition, the Ratio IC50 in data set [1] is 1190; in data set [4], > 1000; in data set [5], > 1000; in [6] it was > 1000; in data set [7], > 1000; in data set [8] it was > 1000. For the same compound, the Ratio IC50 in data set [25], in data set [9], in data set [10], in [11] and in data set [12] was > 1000 each time. The efflux ratio in the data set on P-gp [18] was determined as 0.38; in the data set on P-gp [26] it was 0.32. Also, the Papp with P-gp [24] worked out at 41 ×10⁻⁶ cm/s. Moreover, the IC50 in [2] is 14 nM.
